In ChEMBL document CHEMBL1129954, “From peptide to non-peptide. 3. Atropisomeric GPIIbIIIa antagonists containing the 3,4-dihydro-1H-1,4-benzodiazepine-2,5-dione nucleus” (J Med Chem, 1997):

Biological target: T1, Integrin alpha-IIb/beta-3 (Homo sapiens, UniProt P05106+P08514)
Assay: Binding affinity for soluble GPIIb/IIIa captured on fibrinogen coated microtiter plate
Assay type: protein-complex assay
Method in brief: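 Solid-phase ELISA measuring binding of soluble GPIIbIIIa to fibrinogen coated on a microtiter plate. Values are the average of at least 3 determinations.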

T1 sequence (P05106 27-788 limits assumed): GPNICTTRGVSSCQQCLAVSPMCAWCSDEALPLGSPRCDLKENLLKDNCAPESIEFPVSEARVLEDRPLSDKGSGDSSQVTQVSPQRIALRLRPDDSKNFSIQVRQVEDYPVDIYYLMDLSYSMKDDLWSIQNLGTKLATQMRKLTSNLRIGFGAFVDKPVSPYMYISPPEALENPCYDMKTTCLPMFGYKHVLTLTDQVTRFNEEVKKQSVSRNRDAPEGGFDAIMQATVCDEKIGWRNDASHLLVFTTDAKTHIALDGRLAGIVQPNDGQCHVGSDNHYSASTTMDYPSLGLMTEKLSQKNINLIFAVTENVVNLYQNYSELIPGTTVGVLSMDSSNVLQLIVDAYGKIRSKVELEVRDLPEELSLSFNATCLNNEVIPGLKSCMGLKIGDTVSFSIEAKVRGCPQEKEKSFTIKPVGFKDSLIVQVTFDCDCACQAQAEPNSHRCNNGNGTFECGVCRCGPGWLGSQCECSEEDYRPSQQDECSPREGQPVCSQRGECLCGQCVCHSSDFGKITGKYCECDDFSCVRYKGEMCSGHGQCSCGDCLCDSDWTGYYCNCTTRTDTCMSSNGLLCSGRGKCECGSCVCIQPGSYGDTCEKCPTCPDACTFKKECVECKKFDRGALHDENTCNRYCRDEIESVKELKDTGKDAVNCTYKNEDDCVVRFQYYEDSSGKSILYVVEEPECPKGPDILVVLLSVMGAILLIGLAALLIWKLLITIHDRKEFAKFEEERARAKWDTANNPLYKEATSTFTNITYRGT
T1 sequence (P08514 32-887 limits assumed): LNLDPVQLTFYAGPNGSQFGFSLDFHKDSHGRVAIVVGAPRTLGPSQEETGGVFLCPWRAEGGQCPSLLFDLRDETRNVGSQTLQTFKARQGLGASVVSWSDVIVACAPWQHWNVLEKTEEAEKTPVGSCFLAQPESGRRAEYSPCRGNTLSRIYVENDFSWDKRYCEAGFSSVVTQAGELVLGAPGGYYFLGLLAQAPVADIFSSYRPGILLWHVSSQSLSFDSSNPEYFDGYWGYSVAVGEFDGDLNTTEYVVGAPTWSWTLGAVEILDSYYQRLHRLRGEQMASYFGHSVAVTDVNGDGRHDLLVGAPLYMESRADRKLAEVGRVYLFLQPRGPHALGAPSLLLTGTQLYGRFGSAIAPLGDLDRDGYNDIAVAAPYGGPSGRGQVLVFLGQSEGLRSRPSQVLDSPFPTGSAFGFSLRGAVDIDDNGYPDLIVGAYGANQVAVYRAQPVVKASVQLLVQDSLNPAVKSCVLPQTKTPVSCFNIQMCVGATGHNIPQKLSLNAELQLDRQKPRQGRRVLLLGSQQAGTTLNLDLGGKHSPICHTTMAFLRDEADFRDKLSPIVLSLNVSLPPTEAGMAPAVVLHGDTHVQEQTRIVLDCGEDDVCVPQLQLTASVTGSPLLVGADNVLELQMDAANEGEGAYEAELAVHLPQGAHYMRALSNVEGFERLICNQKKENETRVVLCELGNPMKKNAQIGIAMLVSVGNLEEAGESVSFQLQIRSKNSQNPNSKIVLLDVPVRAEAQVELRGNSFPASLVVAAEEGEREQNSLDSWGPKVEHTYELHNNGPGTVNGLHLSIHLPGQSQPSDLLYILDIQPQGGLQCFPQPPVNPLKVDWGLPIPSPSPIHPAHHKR
T1 sequence (P08514 891-1039 limits assumed): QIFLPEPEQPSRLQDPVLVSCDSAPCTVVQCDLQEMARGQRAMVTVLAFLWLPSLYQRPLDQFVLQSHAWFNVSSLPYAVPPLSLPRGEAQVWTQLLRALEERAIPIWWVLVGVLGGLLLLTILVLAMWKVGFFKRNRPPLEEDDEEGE

| IC50 [nM] | SMILES |
| --- | --- |
| 7 | C[C@@H](CC(=O)O)N1CC(=O)N(C)c2c(Cl)cc(C#Cc3ccc(C(=N)N)cc3)cc2C1=O |
| 60 | C[C@H](CC(=O)O)N1CC(=O)N(C)c2ccc(C#Cc3ccc(C(=N)N)cc3)cc2C1=O |
| 2 | C[C@@H](CC(=O)O)N1CC(=O)N(C(C)(C)C)c2c(Cl)cc(C#Cc3ccc(C(=N)N)cc3)cc2C1=O (stereo in doubt; 9) |
| 18 | C[C@H](CC(=O)O)N1CC(=O)N(C(C)(C)C)c2c(Cl)cc(C#Cc3ccc(C(=N)N)cc3)cc2C1=O (stereo in doubt; 11) |
| 5 | C[C@@H](CC(=O)O)N1CC(=O)N(C)c2ccc(C#Cc3ccc(C(=N)N)cc3)cc2C1=O |
| 140 | C[C@@H](CC(=O)O)N1CC(=O)N(C(C)(C)C)c2c(Cl)cc(C#Cc3ccc(C(=N)N)cc3)cc2C1=O (stereo in doubt; 10) |
| 11 | CN1C(=O)CN(CCC(=O)O)C(=O)c2cc(C#Cc3ccc(C(=N)N)cc3)ccc21 |
| 65 | C[C@H](CC(=O)O)N1CC(=O)N(C(C)(C)C)c2c(Cl)cc(C#Cc3ccc(C(=N)N)cc3)cc2C1=O (stereo in doubt; 12) |

Biological target: T1, Integrin alpha-IIb/beta-3
Assay: Binding affinity for soluble GPIIb/IIIa captured on fibrinogen coated microtiter plate; 1:3 mixture enriched in the slower eluting diastereoisomer
Assay type: protein-complex assay
Method in brief: (§1)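 Solid-phase ELISA measuring binding of soluble GPIIbIIIa to plate-coated fibrinogen. Tested as a diastereoisomer-enriched mixture, single determination (n = 1).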

| IC50 [nM] | SMILES |
| --- | --- |
| 12 | C[C@@H](CC(=O)O)N1CC(=O)N(C(C)(C)C)c2ccc(C#Cc3ccc(C(=N)N)cc3)cc2C1=O |

Biological target: T1, Integrin alpha-IIb/beta-3
Assay: Binding affinity for soluble GPIIb/IIIa captured on fibrinogen coated microtiter plate; 3:1 mixture enriched in the faster eluting diastereoisomer
Assay type: protein-complex assay
Method in brief: as §1

| IC50 [nM] | SMILES |
| --- | --- |
| 3 | C[C@@H](CC(=O)O)N1CC(=O)N(C(C)(C)C)c2ccc(C#Cc3ccc(C(=N)N)cc3)cc2C1=O |
